This excerpt belongs to a sample that is enriched for hits.
T cruzi repl – blocks replication of Trypanosoma cruzi. inhibition, % (no concentration beside the values). 300,000 tested, 1.4% active. T. cruzi beta-gal in NIH3T3, luminescence, 90 h;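 active = mean inhibition across valid replicates above about 55%, limit read from the data; inconclusive = mean below that limit but half or more replicates reach it; inactive = mean below it, under half of replicates reach it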;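 note: signal also drops with host cell toxicity which is not excluded here; higher percent means less beta-gal luminescence so fewer parasites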
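Assay system: NIH/3T3 host cells with β-galactosidase reporter T. cruzi; input: 5,000 host fibroblasts per well; compound: single 50 nL compound addition per well in DMSO; timing: ≥90 h infection period, 3 h prior cell attachment; measured by: GalScreen β-gal luminescence, detergent lysis, 60 min; evaluation: percent inhibition of parasite-derived β-gal signal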
HSF1 activator – increases HSF-1 driven luciferase reporter signal; activation, % at 9 µM; NIH3T3-HGL HSF-1 luciferase reporter, MG132, 8 h; 100% = twice DMSO control signal; 300,000 tested, 1.7% active; AID 504408;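 active = mean replicate activation of at least 50% with a set share of replicates each reaching 50%; inconclusive = only one of those two conditions met; inactive = mean below 50% and too few replicates reaching it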
Lmaj promast – inhibitors of Leishmania major promastigote growth; Leishmania major promastigotes, resazurin fluorescence viability; inhibition, % at 10 µM; 200,000 tested, 9% active; AID 1063; in the data active = inhibition above about 50%;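 note: promastigotes grown with compound for 44 hours at 28 °C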
Hsp70 activator – Hsp70 transcriptional activation, primary screen | AID 1203 | activation, % at 10 µM | 200,000 tested, 0.04% active | HeLa Hsp70 promoter luciferase reporter, luminescence; scaled: vehicle 0, proteasome-inhibitor control 100%;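 active = activation above the mean across all tested compounds plus 3 SD, cutoff set per campaign, cut at about 5.5% in these data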
HSF1 inh – HSF1 inhibition; AID 2098; activity change, negative = inhibition, % at 7.5 µM (by protocol); 300,000 tested, 0.77% active; NIH3T3-HGL HSE-luciferase, MG132-induced, luminescence 8 h; stronger effect = lower value;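 active = more than half of replicate wells show activity change below -50%, luminescence cut by over half; inconclusive = some wells, but at most half, below -50%; inactive = no replicate well below -50%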;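 note: luciferase reports HSF-1 transcriptional activity via heat shock element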
Each line names hits and unclear results; the compound was inactive in the other large screens.

Cn1c(N)c(C(=O)COC(=O)c2ccc(Cl)c(S(=O)(=O)N3CCCCC3)c2)c(=O)n(C)c1=O	Lmaj promast 87.6
CCOCCc1nn2c(=O)cc(CSCC(=O)Nc3ccccc3)nc2s1	none (no result: Lmaj promast, Hsp70 activator)
N#Cc1ccc(CSc2nnc(-c3ccncc3)n2CCc2ccccc2)cc1	T cruzi repl 65, Lmaj promast 90
Nc1cc(-c2ccc(Cl)cc2)nn1-c1ccccc1	none
COc1ccc(Cn2nnnc2C(c2ccccc2Cl)N2CCC(C(N)=O)CC2)cc1 (stereo not given)	HSF1 inh -51.3
CC1(C)Cc2c(C#N)c(N3CCCC3)nc(-c3ccco3)c2CO1	HSF1 activator 111
Cc1nnc(NC(=O)CSc2ccc3nnc(-c4cccnc4)n3n2)s1	none
Cc1ccc(CSCC(=O)N2CCN(c3ccc(F)cc3)CC2)cc1	T cruzi repl 57
O=C(/C=C/c1ccccc1)NCCc1c[nH]c2ccccc12	none (no result: Lmaj promast, Hsp70 activator)
O=C(CSc1n[nH]c(-c2ccco2)n1)Nc1ccccc1	none (no result: Lmaj promast, Hsp70 activator)
CCc1nc(N2CCN(S(C)(=O)=O)CC2)c2c3c(sc2n1)CCCC3	none
COc1ccc(S(=O)(=O)N2CCN(C(=O)c3ccco3)CC2)cc1C(C)(C)C	none (no result: Lmaj promast, Hsp70 activator)
CC(C)(C)c1cc(N2CCOCC2)n2ncc(-c3ccc(Cl)cc3)c2n1	none (no result: Lmaj promast, Hsp70 activator)
Cc1ccc(Nc2cc(C)nc(-c3ccccc3)n2)cc1	HSF1 activator 52 (no result: Lmaj promast, Hsp70 activator)
CCOc1ccc(S(=O)(=O)NC(C)C(=O)NCc2ccccn2)cc1 (stereo not given)	none (no result: Lmaj promast, Hsp70 activator)
COc1ccc(-c2nc(-n3c(C)c(C(C)=O)c(C(C)=O)c3C)sc2C)cc1OC	Lmaj promast 66
N#CC1=C(N)OC2=C(C(=O)CC(c3ccco3)C2)C1c1ccc(OCc2c(F)cccc2Cl)cc1 (stereo not given)	none
CC(C)(C)NC(=O)C(=O)NNC(=O)COc1ccc(Br)cc1	none
COc1cc(Cl)c(CN2CCCC(CO)(Cc3ccccc3)C2)cc1OC (stereo not given)	none (no result: Lmaj promast, Hsp70 activator)
CCN1CCN(c2ccc(S(=O)(=O)N3CCCCC3)cc2NC(=O)CC(C)c2ccccc2)CC1 (stereo not given)	none (no result: Lmaj promast, Hsp70 activator)
CC(=O)c1ccc(N2CCN(C(=O)c3ccc(Cn4c(=S)[nH]c5ccc(N6CCOCC6)cc5c4=O)cc3)CC2)cc1	T cruzi repl 70, Lmaj promast 98
FC(F)(F)c1nc2ccccc2n2c(-c3ccc(Cl)cc3Cl)nnc12	none
CCCCN(CCCNC(=O)C1CCN(S(=O)(=O)CC)CC1)c1ccccc1	HSF1 activator 64.3
COc1ccc(-n2c(SCC(=O)Nc3ccc(C(N)=O)cc3)nc3ccccc3c2=O)cc1OC	HSF1 activator 60 (no result: Lmaj promast, Hsp70 activator)
Cc1cccc(/C=N\Nc2nnc(-c3ccccc3)c(=O)[nH]2)c1	Lmaj promast 68
Cc1onc(-c2ccccc2)c1C(=O)N/N=C/c1ccco1	none (no result: Lmaj promast, Hsp70 activator)
CCOC(=O)CNC(=O)COc1coc(CN2CCN(Cc3ccccc3)CC2)cc1=O	none (no result: Lmaj promast, Hsp70 activator)
Nc1ccc(-c2nnn(Cc3ccccc3F)n2)cc1	none (no result: Lmaj promast, Hsp70 activator)
CCCC(NC(=O)COc1cc2c(c3oc(=O)cc(C)c13)CCC(C)(C)O2)C(=O)O (stereo not given)	HSF1 inh -55.0 (no result: Lmaj promast, Hsp70 activator)
OC(CNCCc1ccc(C(F)(F)F)cc1)COc1cccc2ccccc12 (stereo not given)	T cruzi repl 60, Lmaj promast 97
Cc1cccc(NC(=S)N(C)Cc2cn(C)c3ccccc23)c1	Lmaj promast 69
CC(NS(=O)(=O)c1ccc(Br)cc1)C(=O)NCc1ccco1 (stereo not given)	none
CCN1CCN(CCNC(=O)c2ccc(/C=C3\Sc4ccccc4N(Cc4ccccc4F)C3=O)cc2)CC1	T cruzi repl 60, Lmaj promast 100
C=CCS/C(N)=N\N=C\c1cc(Br)cc([N+](=O)[O-])c1O	none (no result: Lmaj promast, Hsp70 activator)
CCOC(=O)CSc1nc(Nc2ccc3c(c2)OCO3)c2ccccc2n1	Lmaj promast 56
Cc1ccc(S(=O)(=O)N(C)c2ccc(OC(=O)CN3C(=O)NC4(CCCC4)C3=O)cc2)cc1C	none (no result: Lmaj promast, Hsp70 activator)
Cc1onc(-c2c(F)cccc2Cl)c1C(=O)O/N=C(\N)c1ccc([N+](=O)[O-])o1	T cruzi repl 59.6 (no result: Lmaj promast, Hsp70 activator)
O=C(CS(=O)(=O)c1cn(CC(=O)N2CCOCC2)c2ccccc12)Nc1ccccc1F	none (no result: Lmaj promast, Hsp70 activator)
C/C(=N/NC(=O)c1cc2ccccc2cc1O)C1C(=O)c2ccccc2C1=O	Lmaj promast 81
COc1ccccc1NC(=O)C1CCN(C(=O)C2CC(=O)N(c3ccc(C)cc3)C2)CC1 (stereo not given)	none (no result: Lmaj promast, Hsp70 activator)
COc1ccccc1NC(=O)c1ccc(NC(=O)CSc2n[nH]c(N)n2)cc1	Lmaj promast 65
COc1cc(C)ccc1OCCOc1ccccc1Cl	none
O=S(=O)(Nc1cccnc1Cl)c1ccc(-c2ccccc2)cc1	none (no result: Lmaj promast, Hsp70 activator)
O=C(NCCC1=CCCCC1)C(=O)NCC1OCCCN1S(=O)(=O)c1ccc(F)cc1 (stereo not given)	Lmaj promast 96
Cc1ccc(F)cc1NC(=O)CCNC(=O)c1ccc([N+](=O)[O-])cc1	HSF1 inh -68 (no result: Lmaj promast, Hsp70 activator)
Cc1cccc(C)c1NC(=S)N(Cc1ccccc1)Cc1cccnc1	T cruzi repl 79, Lmaj promast 89
CN(C)C(=O)c1ccc(NC(=O)c2ccc(-c3ccc(Cl)cc3)o2)cc1	none (no result: Lmaj promast, Hsp70 activator)
C/C(=C\c1ccccc1)CN1CCC(C(=O)N2CCC(C)CC2)CC1	Lmaj promast 93.3
CCCCNc1cc(C)nc(NCc2ccccc2)n1	Lmaj promast 101
Cc1c(NC(=S)NC(=O)c2sc3ccccc3c2Cl)cccc1C(=O)O	HSF1 inh inconclusive
O=C(c1cccs1)N1CCC(N2CCN(c3ccccc3)CC2)CC1	Lmaj promast 86
COc1ccc(-c2nnc(-c3ccc(C)cc3)o2)cc1	HSF1 activator 53 (no result: Lmaj promast, Hsp70 activator)
Cc1cc(Nc2ccccc2)nc(NCc2ccccc2)n1	Lmaj promast 100
COc1ccc(C2C(C#N)=C(N)N(c3sc4c(c3C#N)CCCC4)C3=C2C(=O)CC(C)(C)C3)cc1OC (stereo not given)	none
O=C(Nc1nc2ccc(F)cc2s1)c1ccccn1	HSF1 activator 110.4, Lmaj promast 100.2
O=C(NCCOc1ccccc1)C1CCC(=O)N(CCN2CCOCC2)C1 (stereo not given)	none (no result: Lmaj promast, Hsp70 activator)
Cc1ccc(C(=O)Cn2c(C(=O)OCCO)cc3ccccc32)cc1	none (no result: Lmaj promast, Hsp70 activator)
CCN1CCN(C(=O)c2cc(COc3ccc4ncccc4c3)on2)CC1	none
Cc1cc(C(=O)CCl)c(C)n1CCc1ccccc1	Lmaj promast 100
Cc1ccc(-c2[nH]nc3c2C(c2ccsc2)C(C#N)=C(N)O3)cc1 (stereo not given)	none
Cc1cccc(N(CC(=O)NCc2ccc(F)cc2)C(=O)c2csnn2)c1C	HSF1 activator 52
Cc1ccc(Nc2nc(N3CCN(C)CC3)nc(N)c2[N+](=O)[O-])cc1C	Lmaj promast 97
COc1cccc(C(=O)N2CCC(C(=O)NCc3ccc(C)cc3)CC2)c1	none (no result: Lmaj promast, Hsp70 activator)
CCc1ccc(C(=O)NNC(=S)Nc2ccc(S(N)(=O)=O)cc2)s1	none
CCCN(CCC)c1nc2ccccc2nc1C(C#N)C(=O)OC(C)COC (stereo not given)	Lmaj promast 66
CCOC(=O)C1=C(N)OC2=C(C(=O)CC(C)C2)C1c1cccnc1 (stereo not given)	Lmaj promast 70
CCCn1c(SCC(=O)NCc2ccc(Cl)cc2)n[nH]c1=O	none
CC1=C(C(=O)Nc2ccc(C)cc2C)C(c2cccs2)NC(=S)N1 (stereo not given)	none
